ChEMBL document CHEMBL1145431, “Improved anti-osteoporosis potency and reduced endometrial membrane hyperplasia during hormone replacement therapy with estrogen-RGD peptide conjugates” (2007)
Where a SMILES comes first, the peptide text is derived from it. The star is where a group is joined. X1 = C[C@]12CC[C@@H]3c4ccc(OCC(=O)*)cc4CC[C@H]3[C@@H]1CCC2O

What was measured:
Mus musculus [1] = assay: Effect on liver weight in mouse at 0.1103 mmol/kg, po; assay type: functional
In short: (§1)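 Female Kuiming mice (7 weeks old, 30.7 ± 3.1 g) under abdominal OVX, sham group abdominorotomy only. From day 5 after surgery, dosed orally once daily for 4 weeks at 110.3 × 10-3 mmol/kg in 0.5% CMC (0.2 mL), vehicle group CMC alone. Blood drawn retro-orbitally, then left femur and organs removed under pentobarbital (40.0 mg/kg, i.p.).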

Mus musculus [2] = assay: Effect on serum phosphorous level in mouse at 0.011 mmol/kg, ip; assay type: functional; conditions: in the assay text read “0.11 mmol/kg” for “0.011 mmol/kg”
In short: (§2)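 Dose-response in OVX Kuiming mice, i.p. daily for 4 weeks in 0.5% CMC at 11.03, 55.15 or 110.3 × 10-3 mmol/kg. Serum from retro-orbital blood (3000 g, 20 min). Calcium by o-methylphenolphthalein complexone, phosphorus by molybdenum blue, ALP by activity on disodium phenylphosphate. n = 12, ANOVA.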

Mus musculus [3] = assay: Effect on phosphorus level in mouse at 0.110 mmol/kg, po; assay type: functional; in short: as §1
Mus musculus [4] = assay: Effect on uterus weight in ovariectomized mouse at 0.1103 mmol/kg, ip once daily for 4 weeks; assay type: functional
In short: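 Female Kuiming mice (7 weeks old, 30.7 ± 3.1 g), abdominal OVX under pentobarbital (40.0 mg/kg i.p.). From day 5 after surgery, i.p. injection once daily for 4 weeks, compound in aqueous 0.5% CMC prepared just before use. The day after the last dose, mice were anesthetized and killed, and lungs, livers, spleens and uteri were removed and weighed directly. n = 12, ANOVA, p < 0.05.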

Mus musculus [5] = assay: Effect on mineral level in mouse femur at 0.011 mmol/kg, ip; assay type: functional; conditions: in the assay text read “0.11 mmol/kg” for “0.011 mmol/kg”
In short: (§3)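 Dose-response in OVX Kuiming mice, i.p. daily for 4 weeks in 0.5% CMC at 11.03, 55.15 or 110.3 × 10-3 mmol/kg. Left femur: length, then defatting, drying at 120 °C for 6 h (dry weight), ashing at 800 °C for 8 h. Ash/dry ratio gives mineral content. Ash Ca and P measured colorimetrically. Liver, lung and spleen weighed directly. n = 12, ANOVA.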

Mus musculus [6] = assay: Effect on dry weight of femurs in recipient mouse at 0.055 mmol/kg, ip; assay type: functional, Femur; in short: as §3
Mus musculus [7] = assay: Effect on uterus weight in mouse at 0.055 mmol/kg, ip; assay type: functional
In short: (§4)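 Dose study in abdominally ovariectomized female Kuiming mice (30.7 ± 3.1 g). Daily i.p. dosing in aqueous 0.5% CMC from day 5 after surgery for 4 weeks, at 110.3, 55.15 or 11.03 × 10-3 mmol/kg. Liver, lung, spleen and uterus were removed after pentobarbital euthanasia and weighed. n = 12, ANOVA, p < 0.05.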

Mus musculus [8] = assay: Effect on calcium level in mouse femur at 0.055 mmol/kg, ip; assay type: functional; in short: as §3
Mus musculus [9] = assay: Effect on serum phosphorous level in mouse at 0.055 mmol/kg, ip; assay type: functional; in short: as §2
Mus musculus [10] = assay: Effect on serum ALP level in mouse at 0.011 mmol/kg, ip; assay type: functional; in short: as §2
Mus musculus [11] = assay: Effect on serum calcium level in mouse at 0.1103 mmol/kg, po; assay type: functional
In short: (§5)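 Oral OVX Kuiming mouse model, dosed daily for 4 weeks at 110.3 × 10-3 mmol/kg in 0.5% CMC. Retro-orbital blood stood 30 min at room temperature and was spun at 3000 g for 20 min. Serum kept at -20 °C. Calcium read by o-methylphenolphthalein complexone, phosphorus by molybdenum blue, ALP by activity on disodium phenylphosphate substrate.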

Mus musculus [12] = assay: Effect on spleen weight in mouse at 0.1103 mmol/kg, po; assay type: functional; in short: as §1
Mus musculus [13] = assay: Effect on lung weight in ovariectomized mouse at 0.1103 mmol/kg, ip once daily for 4 weeks; assay type: functional
In short: (§6)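 Female Kuiming mice (7 weeks, 30.7 ± 3.1 g) ovariectomized, sham group abdominorotomy. From day 5, i.p. once daily for 4 weeks at 110.3 × 10-3 mmol/kg in 0.5% CMC. Left femur cleaned, length measured, defatted in chloroform-methanol (2:1, 2 × 3 h), dried 120 °C 6 h for dry weight, ashed 800 °C 8 h. Mineral content = ash/dry weight. Ash dissolved in 6 N HCl and diluted. Ca by o-methylphenolphthalein complexone, P by molybdenum blue. Lungs and livers weighed directly.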

Mus musculus [14] = assay: Effect on femur ash weight in mouse at 0.1103 mmol/kg, po; assay type: functional; in short: as §1
Mus musculus [15] = assay: Effect on lung weight in mouse at 0.011 mmol/kg, ip; assay type: functional; in short: as §3
Mus musculus [16] = assay: Effect on serum calcium level in ovariectomized mouse at 0.1103 mmol/kg, ip once daily for 4 weeks; assay type: functional
In short: (§7)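 OVX Kuiming mice dosed i.p. daily for 4 weeks in 0.5% CMC. Blood taken retro-orbitally on the day after the last dose, stood 30 min, spun at 3000 g for 20 min, serum stored at -20 °C. Calcium by o-methylphenolphthalein complexone, phosphorus by molybdenum blue, ALP by activity with disodium phenylphosphate substrate.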

Mus musculus [17] = assay: Effect on calcium level in mouse femur at 0.011 mmol/kg, ip; assay type: functional; in short: as §3
Mus musculus [18] = assay: Effect on lung weight in mouse at 0.055 mmol/kg, ip; assay type: functional; in short: as §3
Mus musculus [19] = assay: Effect on serum ALP lavel in ovariectomized mouse at 0.1103 mmol/kg, ip once daily for 4 weeks; assay type: functional; in short: as §7
Mus musculus [20] = assay: Effect on serum ALP level in mouse at 0.055 mmol/kg, ip; assay type: functional; in short: as §2
Mus musculus [21] = assay: Effect on mineral level in mouse femur at 0.055 mmol/kg, ip; assay type: functional; in short: as §3
Mus musculus [22] = assay: Effect on lung weight in mouse at 0.1103 mmol/kg, po; assay type: functional; in short: as §1
Mus musculus [23] = assay: Effect on femur length in ovariectomized mouse at 0.1103 mmol/kg, ip once daily for 4 weeks; assay type: functional; in short: as §6
Mus musculus [24] = assay: Effect on serum calcium level in mouse at 0.055 mmol/kg, ip; assay type: functional; in short: as §2
Mus musculus [25] = assay: Effect on serum ALP level in mouse at 0.1103 mmol/kg, ip; assay type: functional; in short: as §7
Mus musculus [26] = assay: Effect on mineral content in ovariectomized mouse at 0.1103 mmol/kg, ip once daily for 4 weeks; assay type: functional; in short: as §6
Mus musculus [27] = assay: Effect on spleen weight in mouse at 0.011 mmol/kg, ip; assay type: functional; in short: as §3
Mus musculus [28] = assay: Effect on mineral content in mouse at 0.1103 mmol/kg, po; assay type: functional; in short: as §1
Mus musculus [29] = assay: Effect on femur length in recipient mouse at 0.011 mmol/kg, ip; assay type: functional; in short: as §3
Mus musculus [30] = assay: Effect on femur length in recipient mouse at 0.055 mmol/kg, ip; assay type: functional; in short: as §3
Mus musculus [31] = assay: Effect on spleen weight in mouse at 0.055 mmol/kg, ip; assay type: functional; in short: as §3
Mus musculus [32] = assay: Effect on uterus weight in mouse at 0.011 mmol/kg, ip; assay type: functional; in short: as §4
Mus musculus [33] = assay: Effect on femur ash weight in recipient mouse at 0.011 mmol/kg, ip; assay type: functional; in short: as §3
Mus musculus [34] = assay: Effect on serum ALP level in mouse at 0.1103 mmol/kg, po; assay type: functional; in short: as §5
Mus musculus [35] = assay: Effect on uterus weight in mouse at 0.1103 mmol/kg, po; assay type: functional
Mus musculus [36] = assay: Effect on phosphorous level in mouse femur at 0.055 mmol/kg, ip; assay type: functional; in short: as §3
Mus musculus [37] = assay: Effect on serum phosphorous level in mouse at […] mmol/kg, ip; assay type: functional; in short: as §7
Mus musculus [38] = assay: Effect on calcium level in mouse at 0.1103 mmol/kg, po; assay type: functional; in short: as §1

Structure (SMILES)	Activity (Mus musculus [1]) [g]	Activity (Mus musculus [2]) [mmol/L]	Activity (Mus musculus [3]) [%]	Activity (Mus musculus [4]) [mg]	Ratio (Mus musculus [5])	Activity (Mus musculus [6]) [mg]	Activity (Mus musculus [7]) [mg]	Activity (Mus musculus [8]) [%]	Activity (Mus musculus [9]) [mmol/L]	Activity (Mus musculus [10]) [U/L]	Activity (Mus musculus [11]) [mmol/L]	Activity (Mus musculus [12]) [mg]	Activity (Mus musculus [13]) [mg]	Activity (Mus musculus [14]) [mg]	Activity (Mus musculus [15]) [mg]	Activity (Mus musculus [16]) [mmol/L]	Activity (Mus musculus [17]) [%]	Activity (Mus musculus [18]) [mg]	Activity (Mus musculus [19]) [U/L]	Activity (Mus musculus [20]) [U/L]	other results
C[C@]12CC[C@@H]3c4ccc(OCC(=O)N[C@@H](CCCNC(=N)N)C(=O)NCC(=O)N[C@@H](CC(=O)O)C(=O)N[C@@H](CO)C(=O)O)cc4CC[C@H]3[C@@H]1CCC2O (stereo partly specified) (X1-RGDS-OH)	1.329	1.599	24.994	42.5	0.582	56.3	48.6	52.1	1.607	40.3	2.03	138	173	30.4	181	2.004	41.5	167	31.429	33.616	Ratio (Mus musculus [21]): 0.479; Activity (Mus musculus [22]): 166 mg; Activity (Mus musculus [23]): 1.642 cm; Activity (Mus musculus [24]): 2.047 mmol/L; Activity (Mus musculus [25]): 31.4 U/L; Ratio (Mus musculus [26]): 0.582; Activity (Mus musculus [27]): 125 mg; Ratio (Mus musculus [28]): 52.2%; Activity (Mus musculus [29]): 1.642 cm; Activity (Mus musculus [30]): 1.622 cm; Activity (Mus musculus [31]): 136 mg; Activity (Mus musculus [32]): 52.8 mg; Activity (Mus musculus [33]): 18.1 mg; Activity (Mus musculus [34]): 35.211 U/L; Activity (Mus musculus [35]): 43.2 mg; Activity (Mus musculus [36]): 24.274%; Activity (Mus musculus [37]): 1.599 mmol/L; Activity (Mus musculus [38]): 51.988%
C[C@]12CC[C@@H]3c4ccc(OCC(=O)N[C@@H](CCCNC(=N)N)C(=O)NCC(=O)N[C@@H](CC(=O)O)C(=O)N[C@@H](Cc5ccccc5)C(=O)O)cc4CC[C@H]3[C@@H]1CCC2O (stereo partly specified) (X1-RGDF-OH)	1.339	1.605	25.532	55.4	0.585	53.9	55.3	54.493	1.602	38.6	2.04	135	169	28.7	174	2.005	42.9	155	31.529	33.746	Ratio (Mus musculus [21]): 0.504; Activity (Mus musculus [22]): 165 mg; Activity (Mus musculus [23]): 1.635 cm; Activity (Mus musculus [24]): 2.04 mmol/L; Activity (Mus musculus [25]): 31.5 U/L; Ratio (Mus musculus [26]): 0.585; Activity (Mus musculus [27]): 145 mg; Ratio (Mus musculus [28]): 52.5%; Activity (Mus musculus [29]): 1.623 cm; Activity (Mus musculus [30]): 1.624 cm; Activity (Mus musculus [31]): 123 mg; Activity (Mus musculus [32]): 60.6 mg; Activity (Mus musculus [33]): 20.8 mg; Activity (Mus musculus [34]): 33.7 U/L; Activity (Mus musculus [35]): 47.5 mg; Activity (Mus musculus [36]): 24.845%; Activity (Mus musculus [37]): 1.605 mmol/L; Activity (Mus musculus [38]): 53.001%
